Assay results as given in ChEMBL document CHEMBL4368933, “Structure-activity relationship of leucyladenylate sulfamate analogues as leucyl-tRNA synthetase (LRS)-targeting inhibitors of Mammalian target of rapamycin complex 1 (mTORC1)” (Bioorg Med Chem, 2019).
Blank lines part the entries; values can stand above or below the molecule they belong to. Calls of active or inactive are those of the source. The calls are words filed in the database; no cut-off is given here.

Columns and labels:
[1] = target: Leucine--tRNA ligase, cytoplasmic (Homo sapiens) (UniProt Q9P2J5); experiment: Inhibition of Leucyl-tRNA synthetase-mediated mTORC1 signaling activation in human HEK293 cells assessed as reduction in leucine-induced S6K phosphorylation at 200 uM preincubated for 50 mins followed by leucine-stimulation and measured after 10 mins by Western blot analysis; type: cell-based
Leucine--tRNA ligase, cytoplasmic (Homo sapiens), sequence (Q9P2J5 whole entry, looked up): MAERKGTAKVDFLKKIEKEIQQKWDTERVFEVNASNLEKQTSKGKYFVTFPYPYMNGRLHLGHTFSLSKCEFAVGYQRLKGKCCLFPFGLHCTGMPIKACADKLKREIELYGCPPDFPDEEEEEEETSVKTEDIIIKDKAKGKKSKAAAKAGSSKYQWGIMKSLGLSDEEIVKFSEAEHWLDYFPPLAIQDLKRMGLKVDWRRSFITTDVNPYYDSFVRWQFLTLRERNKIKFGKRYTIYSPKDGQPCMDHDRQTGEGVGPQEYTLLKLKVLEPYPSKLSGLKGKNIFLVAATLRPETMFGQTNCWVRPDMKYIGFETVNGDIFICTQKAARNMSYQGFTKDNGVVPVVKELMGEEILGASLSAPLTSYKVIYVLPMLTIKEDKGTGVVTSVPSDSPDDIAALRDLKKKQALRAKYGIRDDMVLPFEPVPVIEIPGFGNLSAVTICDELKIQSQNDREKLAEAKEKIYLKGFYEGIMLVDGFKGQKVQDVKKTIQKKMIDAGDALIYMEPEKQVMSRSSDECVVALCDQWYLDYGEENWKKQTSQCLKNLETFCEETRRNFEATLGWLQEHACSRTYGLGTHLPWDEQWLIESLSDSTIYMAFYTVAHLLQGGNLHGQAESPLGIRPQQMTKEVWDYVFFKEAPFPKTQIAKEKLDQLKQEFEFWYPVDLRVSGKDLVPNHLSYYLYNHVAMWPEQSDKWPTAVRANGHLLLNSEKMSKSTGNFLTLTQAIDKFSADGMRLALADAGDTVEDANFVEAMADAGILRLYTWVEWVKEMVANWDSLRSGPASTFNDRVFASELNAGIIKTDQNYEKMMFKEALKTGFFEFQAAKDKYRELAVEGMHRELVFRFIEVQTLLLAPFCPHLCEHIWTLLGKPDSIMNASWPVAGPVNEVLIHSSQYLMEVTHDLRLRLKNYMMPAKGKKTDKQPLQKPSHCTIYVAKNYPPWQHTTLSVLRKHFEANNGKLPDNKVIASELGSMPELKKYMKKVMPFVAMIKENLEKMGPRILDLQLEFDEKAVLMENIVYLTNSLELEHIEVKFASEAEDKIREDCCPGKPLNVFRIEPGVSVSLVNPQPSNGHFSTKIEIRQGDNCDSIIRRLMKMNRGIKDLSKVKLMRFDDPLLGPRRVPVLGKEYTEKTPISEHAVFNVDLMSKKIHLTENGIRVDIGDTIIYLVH
Procedure, shortened: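 HEK293 cells pretreated with test agent at a fixed 200 µM, alongside rapamycin (100 nM) and leucinol (800 µM) as references. mTORC1 then activated by adding leucine for 10 min. S6K phosphorylation read by Western blot.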

[2] = system: HEK293; experiment: Effect on leucine-induced AKT levels in human HEK293 cells at 200 uM preincubated for 50 mins followed by leucine-stimulation and measured after 10 mins by Western blot analysis; type: functional, cell-based
[3] = target: mTORC2 (Homo sapiens) (UniProt P42345+Q6R327+Q9BVC4+Q9BPZ7); experiment: Inhibition of mTORC2 signaling in human HEK293 cells assessed as reduction in leucine-induced AKT phosphorylation at 200 uM preincubated for 50 mins followed by leucine-stimulation and measured after 10 mins by Western blot analysis; type: cell-based
[4] = system: SNU-638; experiment: Antiproliferative activity against human SNU638 cells after 72 hrs by SRB assay; type: functional, cell-based; conditions: SNU-638, 72 h
Procedure, shortened: (§1)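 Colorimetric growth assay with IC50 values derived; etoposide as positive control. Cell lines: A549 (lung cancer), HCT116 (colon cancer), MDA-MB-231 (breast cancer), SK-Hep-1 (liver cancer), SNU638 (stomach cancer), MRC5 (normal lung […]).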

[5] = system: SK-HEP1; experiment: Antiproliferative activity against human SKHEP1 cells after 72 hrs by SRB assay; type: functional, cell-based; conditions: SK-HEP1, 72 h; procedure, shortened: as §1
[6] = system: MDA-MB-231; experiment: Antiproliferative activity against human MDA-MB-231 cells after 72 hrs by SRB assay; type: functional, cell-based; conditions: MDA-MB-231, 72 h; procedure, shortened: as §1
[7] = system: HCT-116; experiment: Antiproliferative activity against human HCT116 cells after 72 hrs by SRB assay; type: functional, cell-based; conditions: HCT-116, 72 h; procedure, shortened: as §1
[8] = system: MRC5; experiment: Antiproliferative activity against human MRC5 cells after 72 hrs by SRB assay; type: cell-based; conditions: MRC5, 72 h; procedure, shortened: as §1
[9] = system: A549; experiment: Antiproliferative activity against human A549 cells after 72 hrs by SRB assay; type: functional, cell-based; conditions: A549, 72 h; procedure, shortened: as §1

inhibition [1]: inactive | inhibition [3]: inactive
Structure (SMILES): CNc1ncnc2c1ncn2[C@@H]1O[C@H](COS(=O)(=O)NC(=O)[C@H](O)[C@@H](O)C(C)C)[C@@H](O)[C@H]1O
Activity [2]: inactive

inhibition [1]: inactive
Structure (SMILES): CC(C)C[C@H](N)C(=O)NS(=O)(=O)OC[C@H]1O[C@@H](n2cnc3c(N)ncnc32)C[C@@H]1O

inhibition [1]: inactive
Structure (SMILES): CO[C@H](C(=O)NS(=O)(=O)OC[C@H]1O[C@@H](n2cnc3c(N)nc(Cl)nc32)[C@H](O)[C@@H]1O)[C@H](O)C(C)C

inhibition [1]: inactive
Structure (SMILES): Nc1ncnc2c1ncn2[C@@H]1O[C@H](COS(=O)(=O)NC(=O)c2cc(C3CC3)n[nH]2)[C@@H](O)[C@H]1O

inhibition [1]: inactive
Structure (SMILES): CC(C)[C@H](O)[C@@H](O)C(=O)NS(=O)(=O)OC[C@H]1O[C@@H](n2cnc3c(N)ncnc32)C[C@@H]1O

inhibition [1]: Active
Structure (SMILES): Nc1ncnc2c1ncn2[C@@H]1O[C@H](COS(=O)(=O)NC(=O)[C@@H](O)[C@H](O)C2CC2)[C@H]2NC(=O)O[C@H]21

inhibition [1]: Active
Structure (SMILES): CC(C)C[C@H](O)C(=O)NS(=O)(=O)OC[C@H]1O[C@@H](n2cnc3c(N)ncnc32)[C@@H](O)[C@@H]1O

inhibition [1]: inactive | inhibition [3]: inactive
Structure (SMILES): CC(C)[C@@H](O)[C@H](O)C(=O)NS(=O)(=O)OC[C@@H]1C[C@@H](O)[C@H](n2cnc3c(N)ncnc32)O1
Activity [2]: inactive

inhibition [1]: inactive | inhibition [3]: inactive
Structure (SMILES): CC(C)[C@H](O)[C@@H](O)C(=O)NS(=O)(=O)OC[C@H]1O[C@@H](n2cnc3c(N)ncnc32)[C@H](O)[C@@H]1O
Activity [2]: inactive

inhibition [1]: Active
Structure (SMILES): CC(C)/C=C/C(=O)NS(=O)(=O)OC[C@H]1O[C@@H](n2cnc3c(N)ncnc32)[C@H](O)[C@@H]1O

inhibition [1]: Active
Structure (SMILES): CC(C)c1cc(C(=O)NS(=O)(=O)OC[C@H]2O[C@@H](n3cnc4c(N)nc(I)nc43)[C@H](O)[C@@H]2O)n(C)n1

inhibition [1]: inactive
Structure (SMILES): CO[C@H](C(=O)NS(=O)(=O)OC[C@H]1O[C@@H](n2cnc3c(N)ncnc32)C[C@@H]1O)[C@H](O)C(C)C

inhibition [1]: inactive
Structure (SMILES): O=C(NS(=O)(=O)OC[C@H]1O[C@@H](n2cnc3c(=O)[nH]cnc32)[C@H](O)[C@@H]1O)[C@@H](O)[C@H](O)C1CC1

inhibition [1]: inactive
Structure (SMILES): CN[C@@H](CC(C)C)C(=O)NS(=O)(=O)OC[C@H]1O[C@@H](n2cnc3c(N)ncnc32)[C@H](O)[C@@H]1O

inhibition [1]: Active | IC50 [4]: > 20 µM | IC50 [5]: > 20 µM | IC50 [6]: > 20 µM | IC50 [7]: > 20 µM | IC50 [9]: > 20 µM
Structure (SMILES): CO[C@H](C(=O)NS(=O)(=O)OC[C@H]1O[C@@H](n2cnc3c(N)nc(Cl)nc32)[C@H](O)[C@@H]1O)[C@H](OC)C(C)C
IC50 [8]: > 20 µM

inhibition [1]: Active | IC50 [4]: 5.5 µM | IC50 [5]: 5.87 µM | IC50 [6]: 7.75 µM | IC50 [7]: 7.51 µM | IC50 [9]: 6.27 µM
Structure (SMILES): CC(C)C[C@H](Cl)C(=O)NS(=O)(=O)OC[C@H]1O[C@@H](n2cnc3c(N)nc(Cl)nc32)[C@H](O)[C@@H]1O
IC50 [8]: > 20 µM

inhibition [1]: inactive
Structure (SMILES): CO[C@H](C(=O)NS(=O)(=O)OC[C@H]1O[C@@H](n2cnc3c(N)ncnc32)C[C@@H]1O)[C@H](OC)C(C)C

inhibition [1]: inactive
Structure (SMILES): CC(C)C[C@H](N)C(=O)NS(=O)(=O)OC[C@H]1O[C@@H](n2cnc3c(N)ncnc32)[C@H](O)[C@@H]1N

inhibition [1]: Active
Structure (SMILES): CC(C)C[C@H](O)C(=O)NS(=O)(=O)OC[C@H]1O[C@@H](n2cnc3c(N)nc(I)nc32)[C@H](O)[C@@H]1O

inhibition [1]: inactive
Structure (SMILES): CO[C@H](C(=O)NS(=O)(=O)OC[C@H]1O[C@@H](n2cnc3c(N)ncnc32)[C@H](O)[C@@H]1O)[C@H](O)C(C)C

inhibition [1]: Active
Structure (SMILES): CC(C)C[C@@H](O)C(=O)NS(=O)(=O)OC[C@H]1O[C@@H](n2cnc3c(N)ncnc32)[C@H](O)[C@@H]1O

inhibition [1]: inactive
Structure (SMILES): CC(C)C[C@H](O)C(=O)NS(=O)(=O)OC[C@H]1O[C@@H](n2cnc3c(N)nc(Cl)nc32)[C@H](O)[C@@H]1O

IC50 [4]: 0.34 µM | IC50 [5]: 0.41 µM | IC50 [6]: 3.38 µM | IC50 [7]: 1.22 µM | IC50 [9]: 0.47 µM
Structure (SMILES): COc1cc([C@@H]2c3cc4c(cc3[C@@H](O[C@@H]3O[C@@H]5CO[C@@H](C)O[C@H]5[C@H](O)[C@H]3O)[C@H]3COC(=O)[C@H]23)OCO4)cc(OC)c1O [ETOPOSIDE]
IC50 [8]: 12.7 µM

inhibition [1]: Active | inhibition [3]: inactive
Structure (SMILES): CC(C)[C@@H](O)[C@H](O)C(=O)NS(=O)(=O)OC[C@H]1O[C@@H](n2cnc3c(N)nc(I)nc32)[C@H](O)[C@@H]1O
Activity [2]: inactive

inhibition [1]: inactive
Structure (SMILES): CC(C)C[C@H](Cl)C(=O)NS(=O)(=O)OC[C@H]1O[C@@H](n2cnc3c(N)ncnc32)[C@H](O)[C@@H]1O

inhibition [1]: inactive
Structure (SMILES): CC(C)c1cc(C(=O)NS(=O)(=O)OC[C@H]2O[C@@H](n3cnc4c(N)nc(I)nc43)[C@H](O)[C@@H]2O)[nH]n1

inhibition [1]: inactive
Structure (SMILES): CC(C)[C@@H](O)[C@H](O)C(=O)NS(=O)(=O)OC[C@H]1O[C@@H](n2cnc3c(N)ncnc32)[C@@H]2OC(=O)N[C@@H]21

inhibition [1]: Active
Structure (SMILES): CC(C)(C)c1cc(C(=O)NS(=O)(=O)OC[C@H]2O[C@@H](n3cnc4c(N)ncnc43)[C@H](O)[C@@H]2O)[nH]n1

inhibition [1]: Active | IC50 [4]: 5.7 µM | IC50 [5]: 7.26 µM | IC50 [6]: 17.8 µM | IC50 [7]: 9.14 µM | IC50 [9]: 6.93 µM
Structure (SMILES): Nc1ncnc2c1ncn2[C@@H]1O[C@H](COS(=O)(=O)NC(=O)[C@@H](O)[C@H](O)C2CC2)[C@@H](O)[C@@H]1O
IC50 [8]: > 20 µM

inhibition [1]: Active | IC50 [4]: 4.77 µM | IC50 [5]: 5.86 µM | IC50 [6]: 16.7 µM | IC50 [7]: 7.27 µM | IC50 [9]: 4.84 µM
Structure (SMILES): Nc1nc(I)nc2c1ncn2[C@@H]1O[C@H](COS(=O)(=O)NC(=O)[C@@H](O)[C@H](O)C2CC2)[C@@H](O)[C@H]1O
IC50 [8]: > 20 µM

inhibition [1]: inactive | inhibition [3]: Active
Structure (SMILES): CC(C)C[C@H](O)C(=O)NS(=O)(=O)OC[C@H]1O[C@@H](n2cnc3c(N)ncnc32)C[C@@H]1O

inhibition [1]: inactive
Structure (SMILES): CC(C)c1cc(C(=O)NS(=O)(=O)OC[C@H]2O[C@@H](n3cnc4c(N)ncnc43)[C@H](O)[C@@H]2O)[nH]n1

inhibition [1]: Active
Structure (SMILES): CC(C)c1cc(C(=O)NS(=O)(=O)OC[C@H]2O[C@@H](n3cnc4c(N)ncnc43)[C@H](O)[C@@H]2O)n(C)n1

inhibition [1]: inactive | inhibition [3]: Active
Structure (SMILES): CNc1ncnc2c1ncn2[C@@H]1O[C@H](COS(=O)(=O)NC(=O)[C@H](CC(C)C)OC)[C@@H](O)[C@H]1O

inhibition [1]: inactive
Structure (SMILES): Nc1ncnc2c1ncn2[C@@H]1O[C@H](COS(=O)(=O)NC(=O)[C@@H](O)[C@H](O)C2CC2)[C@@H](O)[C@H]1O

inhibition [1]: Active
Structure (SMILES): CC(C)C[C@H](S)C(=O)NS(=O)(=O)OC[C@H]1O[C@@H](n2cnc3c(N)ncnc32)[C@H](O)[C@@H]1O

inhibition [1]: inactive
Structure (SMILES): CNc1ncnc2c1ncn2[C@@H]1O[C@H](COS(=O)(=O)NC(=O)[C@@H](Cl)CC(C)C)[C@@H](O)[C@H]1O

inhibition [1]: Active | IC50 [4]: > 20 µM | IC50 [5]: > 20 µM | IC50 [6]: > 20 µM | IC50 [7]: > 20 µM | IC50 [9]: > 20 µM
Structure (SMILES): CC(C)C[C@H](O)C(=O)NS(=O)(=O)OC[C@H]1O[C@@H](n2cnc3c(=O)[nH]cnc32)[C@H](O)[C@@H]1O
IC50 [8]: > 20 µM

inhibition [1]: Active | inhibition [3]: inactive
Structure (SMILES): CC(C)[C@@H](O)[C@H](O)C(=O)NS(=O)(=O)OC[C@H]1O[C@@H](n2cnc3c(N)ncnc32)[C@H](O)[C@@H]1O
Activity [2]: inactive

inhibition [1]: inactive
Structure (SMILES): CC(C)C[C@H](S)C(=O)NS(=O)(=O)OC[C@H]1O[C@@H](n2cnc3c(=O)[nH]cnc32)[C@H](O)[C@@H]1O

inhibition [1]: Active | IC50 [4]: > 20 µM | IC50 [5]: > 20 µM | IC50 [6]: > 20 µM | IC50 [7]: > 20 µM | IC50 [9]: > 20 µM
Structure (SMILES): CC(C)[C@@H](O)[C@H](O)C(=O)NS(=O)(=O)OC[C@H]1O[C@@H](n2cnc3c(=O)[nH]cnc32)[C@H](O)[C@@H]1O
IC50 [8]: > 20 µM

inhibition [1]: Active
Structure (SMILES): CC(C)C[C@H](N)CO

inhibition [1]: inactive
Structure (SMILES): CC(C)[C@@H](O)[C@H](O)C(=O)NS(=O)(=O)OC[C@H]1O[C@@H](n2cnc3c(N)ncnc32)[C@@H](O)[C@@H]1O

inhibition [1]: inactive | inhibition [3]: Active
Structure (SMILES): CC(C)C[C@H](O)C(=O)NS(=O)(=O)OC[C@@H]1C[C@@H](O)[C@H](n2cnc3c(N)ncnc32)O1

inhibition [1]: inactive
Structure (SMILES): CO[C@H](C(=O)NS(=O)(=O)OC[C@H]1O[C@@H](n2cnc3c(N)ncnc32)[C@H](O)[C@@H]1O)[C@H](OC)C(C)C

inhibition [1]: inactive
Structure (SMILES): CC(C)C[C@@H](O)C(=O)NS(=O)(=O)OC[C@H]1O[C@@H](n2cnc3c(=O)[nH]cnc32)[C@H](O)[C@@H]1O
